Measurements reported in ChEMBL document CHEMBL1123462, “Indolo[2,1-c][1,4]benzodiazepines: a new class of antiallergic agents” (J Med Chem, 1986).

Legend:
Format in all cases: functional
Rattus norvegicus [1] = assay: Compound was tested for the inhibition of rat passive cutaneous anaphylaxis (PCA) at 10 mg/kg dose ip (1h pretreatment); conditions: route intraperitoneal
Rattus norvegicus [2] = assay: Compound was tested for the inhibition of rat passive cutaneous anaphylaxis (PCA) at 10 mg/kg dose ip; conditions: route intraperitoneal
Rattus norvegicus [3] = assay: Compound was tested for the inhibition of rat passive cutaneous anaphylaxis (PCA) administered intraperitoneally; conditions: ip
How it was run: (§1)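 Male Sprague-Dawley rats were given 0.05 mL of high-titer IgE rat anti-ovalbumin antiserum intradermally. 24 h later: iv ovalbumin plus Evans Blue in saline, with simultaneous intradermal serotonin and histamine. Drug given ip 1 h before antigen. At 30 min, skin was reflected and wheal size and colour scored against a chart. %inhibition = (1 − mean treated/mean control score)×100. Dunnett's test, p ≤ 0.05.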

Rattus norvegicus [4] = assay: Compound was tested for the inhibition of rat passive cutaneous anaphylaxis (PCA) at 0.37 mg/kg dose ip (1h pretreatment); conditions: route intraperitoneal; how it was run: as §1
Cavia porcellus [5] = assay: Compound was tested for the inhibition of guinea pig active lung anaphylaxis (ALA) at 0.01 mg/kg iv
How it was run: (§2)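 Guinea pigs were sensitized with egg albumin 1 mg sc plus Bordetella pertussis vaccine adjuvant. Two weeks later: pentobarbital 65 mg/kg ip, then trachea, jugular vein and carotid cannulated. Drug given iv before an iv egg albumin challenge (0.5 mg/kg). Airway resistance (bronchoconstriction) and arterial pressure monitored. %inhibition given as mean ± SE; ED50 iv with 95% confidence limits.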

Cavia porcellus [6] = assay: Compound was tested for the inhibition of guinea pig active lung anaphylaxis (ALA) administered intravenously; conditions: iv; how it was run: as §2
Cavia porcellus [7] = assay: Inhibition of guinea pig ALA at a dose of 1 mg/kg after 1 hr postdosing intraperitoneally 1 h; conditions: ip, route intraperitoneal
How it was run: (§3)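 Guinea pigs were sensitized with egg albumin 1 mg sc plus pertussis vaccine adjuvant. Two weeks later they were anesthetized (pentobarbital 65 mg/kg ip) and cannulated. Drug was given ip or orally at 1 mg/kg. Challenge with egg albumin 0.5 mg/kg iv at 1, 7, 8 or 24 h post-dose, with bronchoconstriction measured. %inhibition given as mean ± SD.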

Cavia porcellus [8] = assay: Inhibition of guinea pig ALA at a dose of 1 mg/kg after 1 hr postdosing orally 1 h; conditions: route oral; how it was run: as §3
Cavia porcellus [9] = assay: Inhibition of guinea pig ALA at a dose of 1 mg/kg after 24 hr postdosing intraperitoneally; conditions: ip, route intraperitoneal; how it was run: as §3
Cavia porcellus [10] = assay: Inhibition of guinea pig ALA at a dose of 1 mg/kg after 24 hr postdosing orally; conditions: route oral; how it was run: as §3
Cavia porcellus [11] = assay: Inhibition of guinea pig ALA at a dose of 1 mg/kg after 7 hr postdosing intraperitoneally; conditions: ip, route intraperitoneal; how it was run: as §3
Cavia porcellus [12] = assay: Inhibition of guinea pig ALA at a dose of 1 mg/kg after 8 hr postdosing orally; conditions: route oral; how it was run: as §3
Rattus norvegicus [13] = assay: Compound was tested […] for the inhibition of serotonin release in rat peritoneal cell
Rattus norvegicus [14] = assay: Compound was tested for percent inhibition, at 0.37 mg/kg administered intraperitoneally against histamine; conditions: ip, route intraperitoneal; how it was run: as §1
Rattus norvegicus [15] = assay: Compound was tested for percent inhibition, at 0.37 mg/kg administered intraperitoneally against serotonin by Dunnett's test; conditions: ip, route intraperitoneal; how it was run: as §1
Rattus norvegicus [16] = assay: Compound was tested for percent inhibition, at 3.3 mg/kg administered intraperitoneally against histamine by Dunnett's test; conditions: ip, route intraperitoneal; how it was run: as §1
Rattus norvegicus [17] = assay: Compound was tested for percent inhibition, at 3.3 mg/kg administered intraperitoneally against rat passive cutaneous anaphylaxis by Dunnett's test; conditions: ip, route intraperitoneal; how it was run: as §1
Rattus norvegicus [18] = assay: Compound was tested for percent inhibition, at 3.3 mg/kg administered intraperitoneally against serotonin by Dunnett's test; conditions: ip, route intraperitoneal; how it was run: as §1

c1ccc2c(c1)Cn1c(cc3ccccc31)C(N1CCCCC1)=N2 was tested, and the inhibition in vivo at 10 mg/kg (Rattus norvegicus [1]) was 27.4%.

OC1CCN(C2=Nc3ccccc3Cn3c2cc2ccccc23)CC1 gave an inhibition in vivo at 10 mg/kg (Rattus norvegicus [1]) of 40.2%.

Work on O=C1Nc2ccccc2Cn2c1cc1ccccc12 yielded an inhibition in vivo at 10 mg/kg (Rattus norvegicus [2]) of 23.2%.

CCCCN1CCN(C2=Nc3ccccc3Cn3c2cc2ccccc23)CC1 showed an ED50 (Rattus norvegicus [3]) of 1.32 mg/kg and an inhibition in vivo at 0.37 mg/kg (Rattus norvegicus [4]) of 39.9%.

For CCOC(=O)N1CCN(C2=Nc3ccccc3Cn3c2cc2ccccc23)CC1, the ED50 (Rattus norvegicus [3]) was 0.67 mg/kg and the inhibition in vivo at 0.37 mg/kg (Rattus norvegicus [4]) was 38.7%.

In the case of CN1CCN(C2=Nc3ccccc3Cn3c2cc2ccccc23)CC1, the inhibition in vivo at 0.01 mg/kg (Cavia porcellus [5]) is reported as 41%, the ED50 (Cavia porcellus [6]) is reported as 0.01 mg/kg and the inhibition in vivo at 1 mg/kg (Cavia porcellus [7]) is reported as 74%. The inhibition in vivo at 1 mg/kg (Cavia porcellus [8]) was 51%, the inhibition in vivo at 1 mg/kg (Cavia porcellus [9]) was 26% and the inhibition in vivo at 1 mg/kg (Cavia porcellus [10]) was 61%. The inhibition in vivo at 1 mg/kg (Cavia porcellus [11]) was 75%, the inhibition in vivo at 1 mg/kg (Cavia porcellus [12]) was 87% and the ED50 (Rattus norvegicus [3]) was 0.19 mg/kg. For the same molecule, the IC50 (Rattus norvegicus [13]) was 15.9 µM, the inhibition in vivo at 0.37 mg/kg (Rattus norvegicus [14]) was 58.2% and the inhibition in vivo at 0.37 mg/kg (Rattus norvegicus [15]) was 50.9%. For the same molecule, the inhibition in vivo at 3.3 mg/kg (Rattus norvegicus [16]) was 63.3%, the inhibition in vivo at 3.3 mg/kg (Rattus norvegicus [17]) was 100% and the inhibition in vivo at 3.3 mg/kg (Rattus norvegicus [18]) was 65.9%. It also gave an inhibition in vivo at 0.37 mg/kg (Rattus norvegicus [4]) of 93.6%.
